These results are taken from article PMC10100219 (Chemistry (Weinheim an Der Bergstrasse, Germany), 2022).

Common to all, as to assay: UV-Vis titration, Soret spin-state shift
Holding throughout (type): binding

For assay [1], the target named is T1, CYP199A4 (Rhodopseudomonas palustris, UniProt Q2IU02).
T1 sequence (Q2IU02 1-410): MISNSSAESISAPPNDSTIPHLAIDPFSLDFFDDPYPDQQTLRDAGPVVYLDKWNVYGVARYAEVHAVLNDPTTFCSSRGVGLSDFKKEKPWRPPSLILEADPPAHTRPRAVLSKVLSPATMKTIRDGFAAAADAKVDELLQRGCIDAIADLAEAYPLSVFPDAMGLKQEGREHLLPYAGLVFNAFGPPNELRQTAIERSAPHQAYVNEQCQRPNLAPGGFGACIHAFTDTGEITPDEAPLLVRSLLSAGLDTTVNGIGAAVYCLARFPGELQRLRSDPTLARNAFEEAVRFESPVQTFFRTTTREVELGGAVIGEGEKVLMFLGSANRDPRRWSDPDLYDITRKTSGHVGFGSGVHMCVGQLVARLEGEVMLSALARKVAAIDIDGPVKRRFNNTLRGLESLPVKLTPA

Assay [2] deals with T2, CYP199A4 (Rhodopseudomonas palustris, UniProt Q2IU02, T253A).
T2 sequence (Q2IU02 1-410 T253A): T1 sequence (Q2IU02 1-410) with T253A
The method in brief: (§1)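 CYP199A4 mutants (D251N, T252A) from Rhodopseudomonas palustris HaA2 were titrated with para-substituted benzoic acid test compounds, with UV-Vis monitoring to obtain Kd. Spectra were recorded from 700 to 250 nm at 600 nm min⁻¹, and repeated at 60 nm min⁻¹ to verify small Soret shifts. P450 concentration came from pyridine hemochromogen extinction coefficients: D251N 123±1, T252A 120±4 mM⁻¹ cm⁻¹.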

For assay [3], the target named is T3, CYP199A4 (Rhodopseudomonas palustris, UniProt Q2IU02, D252N).
T3 sequence (Q2IU02 1-410 D252N): T1 sequence (Q2IU02 1-410) with D252N
The method in brief:
as §1

Structures are written as SMILES. Residue numbers refer to the chain shown, from its start.

As for `CCSc1ccc(C(=O)O)cc1` [4‐ethylthiobenzoic acid], the Kd (commonly the concentration at which binding is half-saturated) in assay [1] was 990 ± 50 nM; in assay [2] it was 250 ± 50 nM.
`CSc1ccc(C(=O)O)cc1` [4‐methylthiobenzoic acid]: the Kd stood at 2300 ± 300 nM in assay [1], 830 ± 80 nM in assay [3] and 1400 ± 100 nM in assay [2].
